EBNA-1 inhibitor: EBNA-1 DNA-binding inhibitors, primary screen, biochemical, fluorescence polarization; 300,000 tested, 0.34% active; inhibition, % at 14.8 µM; in the data active = inhibition above about 28%
HCV NS3 hel inh: inhibitors of HCV NS3 helicase, primary screen, biochemical, Cy5 molecular beacon fluorescence | 290,000 tested, 0.56% active | inhibition, % at 10.9 µM | NS3 helicase DNA unwinding | AID 1800, 2009;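 active = inhibition above the mean of all tested compounds plus 3 SD, set per campaign, cut at about 35% in these data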
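Measured by: Cy5 fluorescence, 0 and 60 min reads / Assay system: NS3 helicase fragment of HCV / Control set: low DMSO, high thioflavine S at 110 µM / Times: 1 h reaction at 25 °C, ATP-initiated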
ZTA DNA inh: counter-screen for EBNA-1 inhibitors: inhibitors of Epstein-Barr virus ZTA | P03206 | ZTA-DNA binding, fluorescence polarization | inhibition, % at 11 µM | 320,000 tested, 0.15% active; in the data active = inhibition above about 33%
Target sequence (P03206 whole entry, looked up): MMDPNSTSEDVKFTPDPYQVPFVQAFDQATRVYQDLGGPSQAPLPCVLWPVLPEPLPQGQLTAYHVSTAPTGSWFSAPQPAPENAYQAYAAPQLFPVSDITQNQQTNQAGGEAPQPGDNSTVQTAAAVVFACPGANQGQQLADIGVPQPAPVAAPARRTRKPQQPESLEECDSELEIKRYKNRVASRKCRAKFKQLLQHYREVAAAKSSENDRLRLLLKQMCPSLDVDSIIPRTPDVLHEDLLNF
Fh CTSL1 inh: Fasciola hepatica cathepsin L1 inhibitors, primary screen, counter-screen for PFM18AAP inhibitor project, biochemical, QFRET, fluorogenic peptide substrate | recombinant F. hepatica cathepsin L1, Z-Leu-Arg-MCA fluorescence | inhibition, % at 5.96 µM | 300,000 tested, 0.49% active | AID 1906, 2009;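 active = inhibition above the mean of all tested compounds plus 3 SD, set per screening campaign, cut at about 17% in these data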
Hits are given with their value; n = inactive; x = no result shown. Shown are actives, neighbours in structure and some others; about 1.4% of the full set was active somewhere.

SMILES	EBNA-1 inhibitor	HCV NS3 hel inh	ZTA DNA inh	Fh CTSL1 inh
O=C1c2ccccc2S(=O)(=O)c2cc(N3CCOCC3)ccc21	n	x	n	n
Cc1ccc(C23CC4CC(CC(NC(=O)NN)(C4)C2)C3)cc1	n	n	n	28
O=C(Cn1c(=O)oc2cc(S(=O)(=O)N3CCCCCC3)ccc21)NC1CCCCCCC1	n	n	n	16.7
CCCCCc1cc(=O)oc2c(C(CCN3CCN(c4ccccc4)CC3)c3ccc4c(c3)OCO4)c(OC)cc(OC)c12 (centres undefined)	n	x	n	33.3
COc1cccc(CN(C)C(=O)c2cccc(OC3CCN(C4CCCC4)CC3)c2)c1	n	n	n	n
CCn1cnc2cc(NCc3ccc(OC)cc3)ccc21	n	n	n	n
Cc1cc(/C=N/NC(N)=S)c(O)c(/C=N/NC(N)=S)c1	n	n	n	19.5
C=CCN(CC=C)Cc1c(C)[nH]c2ccc(C(=O)OCC)cc2c1=O	n	n	n	20
CC1(OC(=O)c2cnc3ccccc3n2)C(=O)C=C2C=C(C3CC3)OC=C2C1=O (centres undefined)	27.5	x	47.7	n
O=C(NN1C(=O)/C(=C/c2ccc(O)cc2)SC1=S)c1cccc(O)c1	n	n	n	19.8
COc1ccc(N2CCN(S(=O)(=O)c3cnc[nH]3)CC2)cc1	n	n	n	17
CCOC(=O)C1(Cc2cccc(F)c2)CCN(C(=O)C2CCOCC2)CC1	n	n	n	n
COc1ccc(C(=O)Nc2ccccc2C(=O)NCCN2CCOCC2)cc1	n	n	n	23.0
O=C(COc1ccc(Br)cc1Br)NC(=S)N1CCCc2ccccc21	n	n	42	n
COC(=O)C1CCCN1S(=O)(=O)c1ccc([N+](=O)[O-])cc1 (centres undefined)	n	n	n	53
C#CCOCCOCCOCCNc1nc(N2CCN(C(=O)CCCCCCCCCCNC(=O)[C@H]([C@@H](C)CC)n3cc(CCCCN=C(N)N)nn3)CC2)nc(N2CCN(C(=O)CCCCCCCCCCNC(=O)[C@H](CCCN=C(N)N)n3cc(C[C@@H](C)CC)nn3)CC2)n1	n	x	137	n
Oc1ccc(/C=N/N=C/c2ccc(O)c(O)c2)cc1O	n	n	n	n
CCCc1cc(NC(=O)CCl)n(-c2ccccc2)n1	n	n	n	78.6
Cc1ccc(S(=O)(=O)CCC(=O)c2ccc(F)cc2)cc1	n	n	n	43
O=C(O)/C=C/C(=O)c1c(-c2ccccc2)[nH]c2ccccc12	n	n	n	58
CC(=O)c1ccc(NC2=C(N3CCOCC3)C(=O)c3ccccc3C2=O)cc1	n	n	n	35
CC(=O)Nc1ccc(C(=O)NNC(=O)Cc2ccccc2)cc1	n	n	n	n
Cn1nnnc1SCC(=O)Nc1c(Cl)cccc1Cl	n	n	n	n
CSc1nsc(SCC(=O)Nc2nc3ccc(C)cc3s2)n1	32	n	n	n
CSc1ccccc1C(=O)NCc1ccc(F)cc1	n	n	n	32
SMILES	EBNA-1 inhibitor	HCV NS3 hel inh	ZTA DNA inh	Fh CTSL1 inh
N#C/C(N=Nc1ccccc1O)=N\Nc1ccccc1O	n	x	n	33.6
COc1cc(NC(=O)CCc2c(C)nc3nc(C)nn3c2C)cc(OC)c1	n	n	n	n
CCOC(=O)c1ccc(N=Cc2nc(-c3ccccc3)oc2OC(C)=O)cc1	n	n	n	31
Nc1nc(SCC(=O)N2N=C3/C(=C/c4ccco4)CCCC3C2c2ccco2)n[nH]1 (centres undefined)	n	n	n	n
O=C(CN1CCN(S(=O)(=O)c2ccc(Br)cc2)CC1)N/N=C/c1ccc(Cl)c([N+](=O)[O-])c1	n	n	n	n
O=C1/C(=C/c2ccco2)CCc2ccccc21	n	n	n	n
Cc1ccc(CNC(=O)c2cc3c(=O)n4ccccc4nc3n(Cc3ccco3)c2=N)cc1	n	x	n	n
O=C1C=C(N2CCCCC2)c2ccccc2C1=O	n	x	n	92.5
CC1=NNC(=O)C1CC(=O)N/N=C/C(C)=C/c1ccccc1 (centres undefined)	n	n	n	n
Cc1cc2cc(CNC(=O)c3ccc(S(=O)(=O)N4CCCCC4)cc3)ccc2n1C	n	n	n	n
CN(C)c1ccc(/C=C/C(=O)c2cccc(Br)c2)cc1	n	n	n	n
NC(=S)N/N=C/c1cccc(/C=N/NC(N)=S)c1	n	n	n	18.1
CC1(C)Cc2c(c(-c3ccco3)nc3sc4c(NCCN5CCOCC5)ncnc4c23)CO1	n	n	n	n
COCc1ccc(C(=O)N2CCCC(N3CCN(c4ccccc4C)CC3)C2)s1 (centres undefined)	n	n	n	n
COc1cccc(NC(=O)c2cnsn2)c1	n	n	n	n
NC(N)=N/N=C/c1ccc(OCc2ccc(Cl)cc2)cc1	n	n	n	n
CCOC(=O)c1c(NC(=O)c2ccncc2)sc(C)c1C	n	n	n	n
Cc1ccc(C(=O)CCS(=O)(=O)c2ccc(Cl)cc2)cc1	n	n	n	n
O=C(c1ccco1)N(CCC(c1ccccc1)c1ccco1)Cc1ccco1 (centres undefined)	n	n	n	25.8
CN(CC(=O)N1CCN(c2cccc(Cl)c2)CC1)S(=O)(=O)c1cccs1	n	n	n	n
O=[N+]([O-])c1nn(-c2ccc(Cl)cc2)n(O)c1=NCc1ccncc1	n	n	n	18
COc1ccccc1Nc1cc2cc(Br)ccc2c(=O)[nH]1	n	x	n	47
O=C(/C=C/c1cccc2ccccc12)c1ccncc1	n	n	n	n
Cc1cccc(C)c1OCc1nnc(SCC(=O)NCc2ccccc2)o1	n	n	n	21
CC(C)CC[n+]1ccn(-c2nc3ccccc3nc2[N-]S(=O)(=O)c2ccccc2)c1	n	n	n	n
SMILES	EBNA-1 inhibitor	HCV NS3 hel inh	ZTA DNA inh	Fh CTSL1 inh
Cc1ccc(C2C=C(c3ccccc3)Nc3nc(N4C(=O)CCC4=O)nn32)cc1 (centres undefined)	x	n	x	x
CC1CCCCC1NC(=O)COC(=O)CNC(=O)c1cccc(F)c1 (centres undefined)	n	n	n	22
Cc1ccc(C(=O)CCS(=O)(=O)c2ccc(F)cc2)cc1	n	n	n	30
COc1ccc(Cl)cc1NC(=O)COC(=O)CNC(=O)C1CCCCC1	x	x	n	x
O=C(O)CCCN=C1CCCc2ccccc2N1	n	n	n	n
Cc1ccc(NC(=O)NC(=O)CN2CCC(C(N)=O)CC2)c(C)c1	x	x	n	x
CCOc1ccc2nc3cc(NCc4ccc(OC)cc4)ccc3c(N)c2c1	n	n	101.0	n
COc1ccc(CNC(=O)c2cccs2)cc1	n	n	n	n
C=CCn1c(C)nnc1SCC(=O)Nc1oc(C)c2c(C)n[nH]c(=O)c12	n	x	n	18
CCCCN(C(=O)CCCSc1nc2ccccc2[nH]1)c1c(N)n(Cc2ccccc2)c(=O)[nH]c1=O	n	n	n	n

Bioassay records deposited in PubChem by The Scripps Research Institute Molecular Screening Center.
